Experimental data reported in ChEMBL document CHEMBL3271986, “Studies on vitamin D (calciferol) and its analogues. 10. Side-chain analogues of 25-hydroxyvitamin D3” (J Med Chem, 1977).
Activity calls are given as the source filed them. The calls are words filed in the database; no cut-off is given here.

What was measured:
Assay type in all cases: functional, organism-based
Gallus gallus [1] = assay: Induction of intestinal [45Ca2+] absorption in rachitic white leghorn cockerel assessed as radioactivity in serum at 32.5 nmol, ip measured up to 96 hrs relative to control
Outline: (§1)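 Rachitic chicks (3 weeks on low-calcium diet lacking vitamin D, then zero-calcium diet for 3 days) were dosed ip in 0.2 ml propanediol-ethanol (3/1); solvent-only -D controls. At assay, 5 µCi 45Ca2+ plus 4 mg 40Ca2+ carrier was placed into the surgically exposed duodenum under light ether anesthesia. Serum radioactivity (0.2 ml) read 30 min later. Mean ± SEM, 8-10 birds.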

Gallus gallus [2] = assay: Induction of bone calcium mobilization in rachitic white leghorn cockerel assessed as Ca2+ level in serum at 32.5 nmol, ip measured up to 96 hrs by atomic absorption spectrometric analysis relative to control
Outline: (§2)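 Cockerels raised 3 weeks on rachitogenic low-calcium diet without vitamin D, then zero-calcium diet for 3 days before assay. Compound given ip in 0.2 ml 1,2-propanediol-ethanol (3/1); -D controls received solvent only, +D controls 6.5 nmol vitamin D3 24 h before assay. Serum Ca2+ measured by atomic absorption spectrometry on diluted serum. Mean ± SEM, 8-10 birds.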

Gallus gallus [3] = assay: Induction of intestinal [45Ca2+] absorption in rachitic white leghorn cockerel assessed as radioactivity in serum up to 97.5 nmol, ip measured at 24 hrs relative to control; outline: as §1
Gallus gallus [4] = assay: Induction of bone calcium mobilization in rachitic white leghorn cockerel assessed as Ca2+ level in serum up to 97.5 nmol, ip measured at 24 hrs by atomic absorption spectrometric analysis relative to control; outline: as §2
Gallus gallus [5] = assay: Induction of intestinal [45Ca2+] absorption in rachitic white leghorn cockerel assessed as radioactivity in serum at 130 nmol, ip measured at 24 hrs; outline: as §1
Gallus gallus [6] = assay: Induction of bone calcium mobilization in rachitic white leghorn cockerel assessed as Ca2+ level in serum at 130 nmol, ip measured at 24 hrs by atomic absorption spectrometric analysis; outline: as §2
Gallus gallus [7] = assay: Induction of intestinal [45Ca2+] absorption in rachitic white leghorn cockerel assessed as radioactivity in serum up to 78 nmol, ip treated 24 hrs prior to testing measured at 24 hrs post treatment
Outline: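 Rachitic White Leghorn cockerels (3 weeks rachitogenic low-calcium diet without vitamin D, zero-calcium diet for the last 3 days). Dosed intraperitoneally in 0.2 ml propanediol-ethanol (3/1) 24 h before assay. Under light ether anaesthesia the duodenum was exposed and given 5 μCi 45Ca2+ plus 4 mg carrier 40Ca2+. After 30 min, decapitation; radioactivity counted in 0.2 ml serum. Mean ± SEM, 8-10 birds.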

Gallus gallus [8] = assay: Induction of bone calcium mobilization in rachitic white leghorn cockerel assessed as Ca2+ level in serum up to 78 nmol, ip treated 24 hrs prior to testing measured at 24 hrs post treatment by atomic absorption spectrometric analysis
Outline: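 White Leghorn cockerels reared 3 weeks on a rachitogenic low-calcium diet without vitamin D, then zero-calcium diet for 3 days before assay. Single intraperitoneal dose in 0.2 ml 1,2-propanediol-ethanol (3/1) 24 h before assay; vehicle-only rachitic and vitamin D3 controls. Blood taken after decapitation and allowed to clot. Serum calcium measured by atomic absorption spectrometry on diluted samples. Mean ± SEM, 8-10 birds.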

SMILES | Activity (Gallus gallus [1]) | Activity (Gallus gallus [2]) | Activity (Gallus gallus [3]) | Activity (Gallus gallus [4]) | Activity (Gallus gallus [5]) | Activity (Gallus gallus [6]) | Activity (Gallus gallus [7]) | Activity (Gallus gallus [8])
C=C1CC[C@H](O)C/C1=C/C=C1\CCC[C@]2(C)[C@@H]([C@H](C)CCC(C)(C)O)CC[C@@H]12 | inactive | inactive | inactive | inactive |  |  |  | 
C=C1CC[C@H](O)C/C1=C/C=C1\CCC[C@]2(C)[C@@H]([C@H](C)CC(C)(C)O)CC[C@@H]12 | inactive | inactive | inactive | inactive |  |  |  | 
C=C1CC[C@H](O)C/C1=C/C=C1\CCC[C@]2(C)[C@@H]([C@H](C)C(C)(C)O)CC[C@@H]12 | inactive | inactive | inactive | inactive |  |  |  | 
C=C1CC[C@H](O)C/C1=C/C=C1\CCC[C@]2(C)[C@@H]([C@H](C)CCCCC(C)(C)O)CC[C@@H]12 |  |  |  |  | Active | Active | Active | Active
C=C1CC[C@H](O)C/C1=C/C=C1\CCC[C@]2(C)[C@@H]([C@H](C)CCCC(C)C)CC[C@@H]12 |  |  |  |  |  |  | Active | Active
C=C1CC[C@H](O)C/C1=C/C=C1\CCC[C@]2(C)[C@@H](C(C)(C)O)CC[C@@H]12 | inactive | inactive | inactive | inactive |  |  |  | 
